# According to ChEMBL document CHEMBL1138564, “Microwave-induced synthesis and anti-microbial activities of 7,10,11,12-tetrahydrobenzo[c]acridin-8(9H)-one derivatives” (2009):
# Calls of active or inactive are those of the source. The rule behind the calls is not given here.
# Experiments:
# Assay type in all cases: functional
# Escherichia coli [1] = experiment: Antimicrobial activity against Escherichia coli NCIM 2065 at 1000 ug/disk after 24 hrs by disk diffusion method; settings: NCIM 2065, 24 h, read-out: DIZ
# Outline: (§1)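 Disc diffusion on Mueller–Hinton agar. 100 µl of bacterial suspension at 10⁸ CFU/ml is spread on the plate. Discs carry test compounds at two loadings, dissolved in DMSO; DMSO alone serves as negative control. Ofloxacin disc is the positive reference. Plates are incubated at 37 °C for 24 h, and the inhibition zone diameter is measured.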
# Bacillus subtilis [2] = experiment: Antimicrobial activity against Bacillus subtilis NCIM 2063 at 1000 ug/disk after 24 hrs by disk diffusion method; settings: NCIM 2063, 24 h, read-out: DIZ; outline: as §1
# Bacillus cereus [3] = experiment: Antimicrobial activity against Bacillus cereus NCIM 2155 at 500 ug/disk after 24 hrs by disk diffusion method; settings: NCIM 2155, 24 h, read-out: DIZ; outline: as §1
# Bacillus cereus [4] = experiment: Antimicrobial activity against Bacillus cereus NCIM 2155 at 1000 ug/disk after 24 hrs by disk diffusion method; settings: NCIM 2155, 24 h, read-out: DIZ; outline: as §1
# Aliivibrio fischeri [5] = experiment: Antimicrobial activity against Vibrio fischeri NCIM 2154 at 500 ug/disk after 24 hrs by disk diffusion method
# Outline: (§2)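 Disc diffusion. 100 µl of bacterial suspension at 10⁸ CFU/ml was spread on Mueller–Hinton agar. Discs loaded with test compound dissolved in DMSO were placed on the lawn, with a DMSO-only disc as negative control. Plates were incubated at 37 °C for 24 h, and the inhibition zone diameter was measured.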
# Aliivibrio fischeri [6] = experiment: Antimicrobial activity against Vibrio fischeri NCIM 2154 at 1000 ug/disk after 24 hrs by disk diffusion method; settings: NCIM 2154, 24 h, read-out: DIZ; outline: as §2
# [7] = test system: Rhodococcus corynebacterioides; experiment: Antimicrobial activity against Corynebacterium rubrum NCIM 2252 at 500 ug/disk after 24 hrs by disk diffusion method; settings: Rhodococcoides corynebacterioides; outline: as §1
# [8] = test system: Rhodococcus corynebacterioides; experiment: Antimicrobial activity against Corynebacterium rubrum NCIM 2252 at 1000 ug/disk after 24 hrs by disk diffusion method; settings: Rhodococcoides corynebacterioides; outline: as §1
# Staphylococcus = experiment: Antimicrobial activity against Staphylococcus albus NCIM 2178 at 1000 ug/disk after 24 hrs by disk diffusion method; outline: as §2
# Proteus vulgaris [9] = experiment: Antimicrobial activity against Proteus vulgaris NCIM 2027 at 500 ug/disk after 24 hrs by disk diffusion method; outline: as §1
# Proteus vulgaris [10] = experiment: Antimicrobial activity against Proteus vulgaris NCIM 2027 at 1000 ug/disk after 24 hrs by disk diffusion method; outline: as §1
# Aspergillus flavus [11] = experiment: Antimicrobial activity against Aspergillus flavus NCIM 902 at 1000 ug/disk after 72 hrs by disk diffusion method; settings: NCIM 902, 72 h, read-out: DIZ
# Outline: (§3)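 Disc diffusion on Sabouraud's dextrose agar. 100 µl of fungal suspension at 10⁶ CFU/ml is spread on the plate. Discs carry test compounds at two loadings in DMSO; DMSO alone is the negative control. Clotrimazole disc is the positive reference. Plates are incubated at 27 °C for 72 h, and the zone of inhibition diameter is measured.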
# Rhodotorula mucilaginosa [12] = experiment: Antimicrobial activity against Rhodotorula rubra NCIM 3174 at 500 ug/disk after 72 hrs by disk diffusion method; settings: NCIM 3174, 72 h, read-out: DIZ
# Outline: (§4)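 Fungal disc diffusion. 100 µl of suspension at 10⁶ CFU/ml was spread on Sabouraud's dextrose agar. Discs carrying test compound in DMSO were applied, with a DMSO-only disc as negative control. Plates were incubated at 27 °C for 72 h, and the zone of inhibition diameter was measured.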
# Rhodotorula mucilaginosa [13] = experiment: Antimicrobial activity against Rhodotorula rubra NCIM 3174 at 1000 ug/disk after 72 hrs by disk diffusion method; settings: NCIM 3174, 72 h, read-out: DIZ; outline: as §4
# Aspergillus fumigatus [14] = experiment: Antimicrobial activity against Aspergillus fumigatus NCIM 902 at 500 ug/disk after 72 hrs by disk diffusion method; outline: as §3
# Aspergillus fumigatus [15] = experiment: Antimicrobial activity against Aspergillus fumigatus NCIM 902 at 1000 ug/disk after 72 hrs by disk diffusion method; settings: NCIM 902, 72 h, read-out: DIZ; outline: as §3
# Aspergillus parasiticus [16] = experiment: Antimicrobial activity against Aspergillus parasiticus NCIM 904 at 1000 ug/disk after 72 hrs by disk diffusion method; settings: NCIM 904, 72 h, read-out: DIZ; outline: as §3
# Penicillium chrysogenum [17] = experiment: Antimicrobial activity against Penicillium chrysogenum NCIM 707 at 500 ug/disk after 72 hrs by disk diffusion method; outline: as §3
# Penicillium chrysogenum [18] = experiment: Antimicrobial activity against Penicillium chrysogenum NCIM 707 at 1000 ug/disk after 72 hrs by disk diffusion method; outline: as §3
# Lipomyces lipofer [19] = experiment: Antimicrobial activity against Lipomyces lipofer NCIM 3252 at 500 ug/disk after 72 hrs by disk diffusion method; outline: as §3
# Lipomyces lipofer [20] = experiment: Antimicrobial activity against Lipomyces lipofer NCIM 3252 at 1000 ug/disk after 72 hrs by disk diffusion method; outline: as §3
# Klebsiella aerogenes = experiment: Antimicrobial activity against Klebsiella aerogenes NCIM 2239 at 1000 ug/disk after 24 hrs by disk diffusion method; outline: as §1
# Pseudomonas aeruginosa = experiment: Antimicrobial activity against Pseudomonas aeruginosa NCIM 2200 at 1000 ug/disk after 24 hrs by disk diffusion method; outline: as §1
# Aspergillus flavus [21] = experiment: Antimicrobial activity against Aspergillus flavus NCIM 902 after 72 hrs by serial dilution method; settings: NCIM 535, 72 h, in the assay text read “NCIM 535” for “NCIM 902”
# Outline: (§5)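 MIC by broth dilution in Sabouraud's dextrose broth, only for fungi sensitive in disc diffusion. Two-fold serial dilutions of compounds are made in 1 ml broth per tube, range 3.9 to 1000. Inoculated tubes are incubated at 27 °C for 72 h.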
# Rhodotorula mucilaginosa [22] = experiment: Antimicrobial activity against Rhodotorula rubra NCIM 3174 after 72 hrs by serial dilution method; settings: NCIM 3174, 72 h
# Outline: (§6)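 MIC by broth dilution in Sabouraud's dextrose broth, run only on fungi found sensitive in the disc assay. Twofold serial dilutions were made in 1 ml broth per tube, covering 3.9 to 1000. Inoculated tubes were incubated at 27 °C for 72 h.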
# Aspergillus parasiticus [23] = experiment: Antimicrobial activity against Aspergillus parasiticus NCIM 904 after 72 hrs by serial dilution method; settings: NCIM 904, 72 h; outline: as §5
# Trichoderma viride [24] = experiment: Antimicrobial activity against Trichoderma viride NCIM 1195 after 72 hrs by serial dilution method; settings: NCIM 1195, 72 h; outline: as §6
# Trichoderma viride [25] = experiment: Antimicrobial activity against Trichoderma viride NCIM 1195 at 500 ug/disk after 72 hrs by disk diffusion method; settings: NCIM 1195, 72 h, read-out: DIZ; outline: as §4
# Trichoderma viride [26] = experiment: Antimicrobial activity against Trichoderma viride NCIM 1195 at 1000 ug/disk after 72 hrs by disk diffusion method; settings: NCIM 1195, 72 h, read-out: DIZ; outline: as §4
# Escherichia coli [27] = experiment: Antimicrobial activity against Escherichia coli NCIM 2065 after 24 hrs by serial dilution method; settings: NCIM 2065, 24 h
# Outline: (§7)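 Broth dilution MIC in nutrient broth, run only for organisms found sensitive in disc diffusion. Compounds are two-fold serially diluted in 1 ml sterile broth per tube, spanning 3.9 to 1000. Inoculated tubes are incubated at 37 °C for 24 h.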
# Bacillus subtilis [28] = experiment: Antimicrobial activity against Bacillus subtilis NCIM 2063 after 24 hrs by serial dilution method; settings: NCIM 2063, 24 h; outline: as §7
# Aliivibrio fischeri [29] = experiment: Antimicrobial activity against Vibrio fischeri NCIM 2154 after 24 hrs by serial dilution method; settings: NCIM 2154, 24 h
structure (smiles),measurement,setting,value
CC1(C)CC(=O)C2=C(C1)Nc1c(ccc3ccccc13)C2c1ccccc1 (configuration not stated),zone of inhibition at 1000 µg/disc,Escherichia coli [1],10 mm
same,zone of inhibition at 1000 µg/disc,Bacillus subtilis [2],11 mm
same,zone of inhibition at 500 µg/disc,Bacillus cereus [3],9 mm
same,zone of inhibition at 1000 µg/disc,Bacillus cereus [4],12 mm
same,diameter of the inhibition zone (DIZ),Aliivibrio fischeri [5],inactive
same,zone of inhibition at 1000 µg/disc,Aliivibrio fischeri [6],8 mm
same,diameter of the inhibition zone (DIZ),[7],inactive
same,diameter of the inhibition zone (DIZ),[8],inactive
same,diameter of the inhibition zone (DIZ),Staphylococcus,inactive
same,diameter of the inhibition zone (DIZ),Proteus vulgaris [9],inactive
same,diameter of the inhibition zone (DIZ),Proteus vulgaris [10],inactive
same,zone of inhibition at 1000 µg/disc,Aspergillus flavus [11],10 mm
same,zone of inhibition at 500 µg/disc,Rhodotorula mucilaginosa [12],10 mm
same,zone of inhibition at 1000 µg/disc,Rhodotorula mucilaginosa [13],12 mm
same,diameter of the inhibition zone (DIZ),Aspergillus fumigatus [14],inactive
same,zone of inhibition at 1000 µg/disc,Aspergillus fumigatus [15],10 mm
same,zone of inhibition at 1000 µg/disc,Aspergillus parasiticus [16],10 mm
same,diameter of the inhibition zone (DIZ),Penicillium chrysogenum [17],inactive
same,diameter of the inhibition zone (DIZ),Penicillium chrysogenum [18],inactive
same,diameter of the inhibition zone (DIZ),Lipomyces lipofer [19],inactive
same,diameter of the inhibition zone (DIZ),Lipomyces lipofer [20],inactive
same,diameter of the inhibition zone (DIZ),Klebsiella aerogenes,inactive
same,diameter of the inhibition zone (DIZ),Pseudomonas aeruginosa,inactive
same,MIC,Aspergillus flavus [21],62.5 µg/mL
same,MIC,Rhodotorula mucilaginosa [22],31.2 µg/mL
same,MIC,Aspergillus parasiticus [23],62.5 µg/mL
same,MIC,Trichoderma viride [24],31.2 µg/mL
same,zone of inhibition at 500 µg/disc,Trichoderma viride [25],9 mm
same,zone of inhibition at 1000 µg/disc,Trichoderma viride [26],12 mm
same,MIC,Escherichia coli [27],62.5 µg/mL
same,MIC,Bacillus subtilis [28],31.2 µg/mL
same,MIC,Aliivibrio fischeri [29],125 µg/mL
